In ChEMBL document CHEMBL1772951, “Synthesis of some novel benzofuran-2-yl(4,5-dihyro-3,5-substituted diphenylpyrazol-1-yl) methanones and studies on the antiproliferative effects and reversal of multidrug resistance of human MDR1-gene transfected mouse lymphoma cells in vitro” (Eur J Med Chem, 2011):
Converted amounts (≈) assume the structure as drawn.

How the values were obtained:
[1] = target: ATP-dependent translocase ABCB1 (Homo sapiens, UniProt P08183); test: Inhibition of human MDR1 expressed in mouse L5178Y cells assessed as rhodamine 123 accumulation at 20 ug/ml preincubated for 10 mins before rhodamine 123 challenge measured after 20 mins by flow cytometry relative to wild type; format: cell-based
Procedure, shortened: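 L5178Y cells were transfected with human MDR1 via pHa MDR1/A retrovirus and kept under 60 ng/ml colchicine, alongside parental cells, in McCoy's 5A with 10% horse serum at 37 °C, 5% CO₂. Cells at 2 × 10⁶/ml in serum-free medium got compound for 10 min at room temperature, then rhodamine 123 for 20 min at 37 °C. Cells were washed twice and read by flow cytometry, with verapamil as positive control. FAR = (MDR treated/MDR control)/(parental treated/parental control). One representative experiment, 1 × 10⁴ cells.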

[2] = test system: L5178Y MDR1-transfected mouse lymphoma cells (Mus musculus); test: Antiproliferative activity against mouse MDR1-transfected L5178Y lymphoma cells after 72 hrs by MTT assay; conditions: L5178Y MDR1, 72 h

Chain of ATP-dependent translocase ABCB1 (P08183 whole entry): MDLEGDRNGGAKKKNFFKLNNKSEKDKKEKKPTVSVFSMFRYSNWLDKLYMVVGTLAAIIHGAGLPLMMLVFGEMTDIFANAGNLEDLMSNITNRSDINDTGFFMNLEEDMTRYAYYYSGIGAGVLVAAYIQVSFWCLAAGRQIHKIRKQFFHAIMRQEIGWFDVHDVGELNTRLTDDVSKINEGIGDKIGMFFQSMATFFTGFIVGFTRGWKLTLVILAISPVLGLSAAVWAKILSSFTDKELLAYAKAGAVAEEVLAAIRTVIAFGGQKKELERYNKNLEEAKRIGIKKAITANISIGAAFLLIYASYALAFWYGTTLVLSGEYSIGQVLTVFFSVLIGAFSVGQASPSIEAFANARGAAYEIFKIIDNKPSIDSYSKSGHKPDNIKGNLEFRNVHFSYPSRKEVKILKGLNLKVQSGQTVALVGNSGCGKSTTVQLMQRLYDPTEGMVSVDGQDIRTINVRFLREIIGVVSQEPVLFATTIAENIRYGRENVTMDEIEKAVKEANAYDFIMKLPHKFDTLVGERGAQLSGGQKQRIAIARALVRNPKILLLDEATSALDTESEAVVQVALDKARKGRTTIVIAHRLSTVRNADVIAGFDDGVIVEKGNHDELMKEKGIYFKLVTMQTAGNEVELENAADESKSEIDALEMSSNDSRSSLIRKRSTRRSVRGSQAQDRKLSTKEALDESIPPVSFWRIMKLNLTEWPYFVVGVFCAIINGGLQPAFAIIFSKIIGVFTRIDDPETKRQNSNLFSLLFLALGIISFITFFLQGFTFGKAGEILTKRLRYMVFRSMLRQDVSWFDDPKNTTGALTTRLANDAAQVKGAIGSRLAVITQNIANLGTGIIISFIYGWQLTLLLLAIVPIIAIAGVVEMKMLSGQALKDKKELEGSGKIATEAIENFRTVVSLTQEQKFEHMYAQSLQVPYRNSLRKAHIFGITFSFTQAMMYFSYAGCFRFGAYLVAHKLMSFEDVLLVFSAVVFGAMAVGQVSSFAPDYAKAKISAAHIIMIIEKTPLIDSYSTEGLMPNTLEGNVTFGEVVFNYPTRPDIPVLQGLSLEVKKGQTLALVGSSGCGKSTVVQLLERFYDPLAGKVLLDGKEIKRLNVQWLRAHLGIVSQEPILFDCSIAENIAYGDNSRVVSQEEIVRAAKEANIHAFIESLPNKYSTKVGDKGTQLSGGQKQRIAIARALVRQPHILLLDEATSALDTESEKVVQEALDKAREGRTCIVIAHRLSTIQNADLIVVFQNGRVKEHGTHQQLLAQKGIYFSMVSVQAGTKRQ

Row | Compound | RFU [1] | IC50 [2]
1 | COc1ccc(C2CC(c3ccc(Cl)cc3)=NN2C(=O)c2cc3ccccc3o2)cc1 (centres undefined) | 5.85 | 5.74 µg/mL (≈ 13.3 µM)
2 | O=C(c1cc2ccccc2o1)N1N=C(c2ccc(Cl)cc2)CC1c1ccccc1Cl (centres undefined) | 6.02 | 44.8 µg/mL (≈ 103 µM)
3 | COc1ccc(C2CC(c3ccc(F)cc3)=NN2C(=O)c2cc3ccccc3o2)cc1 (centres undefined) | 8.72 | 23 µg/mL (≈ 55.5 µM)
4 | Cc1ccc(C2CC(c3ccc(F)cc3)=NN2C(=O)c2cc3ccccc3o2)cc1 (centres undefined) | 10.52 | > 50 µg/mL
5 | O=C(c1cc2ccccc2o1)N1N=C(c2ccccc2)CC1c1ccc(Cl)cc1 (centres undefined) | 8.34 | 5.13 µg/mL (≈ 12.8 µM)
6 | COc1ccc(C2CC(c3ccc(F)cc3)=NN2C(=O)c2cc3ccccc3o2)cc1OC (centres undefined) | 16.22 | > 50 µg/mL
7 | O=C(c1cc2ccccc2o1)N1N=C(c2ccc(F)cc2)CC1c1ccc([N+](=O)[O-])cc1 (centres undefined) | 12.58 | > 50 µg/mL
8 | O=C(c1cc2ccccc2o1)N1N=C(c2ccc(F)cc2)CC1c1ccc(F)cc1 (centres undefined) | 14.56 | > 50 µg/mL
9 | O=C(c1cc2ccccc2o1)N1N=C(c2ccc(F)cc2)CC1c1ccccc1Cl (centres undefined) | 16.94 | 45.2 µg/mL (≈ 108 µM)
10 | O=C(c1cc2ccccc2o1)N1N=C(c2ccc(Cl)cc2)CC1c1ccccc1 (centres undefined) | 6.77 | 13.6 µg/mL (≈ 34 µM)
11 | O=C(c1cc2ccccc2o1)N1N=C(c2ccc(Cl)cc2)CC1c1ccc(Cl)cc1 (centres undefined) | 2.9 | 8.5 µg/mL (≈ 19.5 µM)
12 | O=C(c1cc2ccccc2o1)N1N=C(c2ccccc2)CC1c1ccc(F)cc1 (centres undefined) | 20.06 | 9.94 µg/mL (≈ 25.8 µM)
13 | O=C(c1cc2ccccc2o1)N1N=C(c2ccccc2)CC1c1ccccc1 (centres undefined) | 18.8 | 7.58 µg/mL (≈ 20.7 µM)
14 | Cc1ccc(C2CC(c3ccccc3)=NN2C(=O)c2cc3ccccc3o2)cc1 (centres undefined) | 7.59 | 16.6 µg/mL (≈ 43.6 µM)
15 | COc1ccc(C2CC(c3ccccc3)=NN2C(=O)c2cc3ccccc3o2)cc1 (centres undefined) | 26.77 | 4.57 µg/mL (≈ 11.5 µM)
16 | COc1ccc(C2CC(c3ccccc3)=NN2C(=O)c2cc3ccccc3o2)cc1OC (centres undefined) | 29.9 | 6.89 µg/mL (≈ 16.2 µM)
17 | O=C(c1cc2ccccc2o1)N1N=C(c2ccc(F)cc2)CC1c1ccccc1 (centres undefined) | 15.82 | 11.8 µg/mL (≈ 30.6 µM)
18 | O=C(c1cc2ccccc2o1)N1N=C(c2ccc(F)cc2)CC1c1ccc(Cl)cc1 (centres undefined) | 6.96 | > 50 µg/mL
19 | O=C(c1cc2ccccc2o1)N1N=C(c2ccccc2)CC1c1ccc([N+](=O)[O-])cc1 (centres undefined) | 15.18 | 4.87 µg/mL (≈ 11.8 µM)
20 | COc1ccc(C2CC(c3ccc(Cl)cc3)=NN2C(=O)c2cc3ccccc3o2)cc1OC (centres undefined) | 5.87 | 6.29 µg/mL (≈ 13.6 µM)
21 | O=C(c1cc2ccccc2o1)N1N=C(c2ccc(Cl)cc2)CC1c1ccc([N+](=O)[O-])cc1 (centres undefined) | 12.61 | 34.1 µg/mL (≈ 76.5 µM)
22 | O=C(c1cc2ccccc2o1)N1N=C(c2ccccc2)CC1c1ccccc1Cl (centres undefined) | 16.1 | 6.22 µg/mL (≈ 15.5 µM)
